Results published in ChEMBL document CHEMBL1165965, “Synthesis and structure-activity relationships of 1,2,3,4-tetrahydropyrido[2,3-b]pyrazines as potent and selective inhibitors of the anaplastic lymphoma kinase” (Bioorg Med Chem, 2010).

How the values were obtained:
[1] = target: T1, Mitogen-activated protein kinase kinase kinase 3 (Homo sapiens) (UniProt Q99759); test: Inhibition of MAP3K3 at 1 uM
T1 sequence (whole entry): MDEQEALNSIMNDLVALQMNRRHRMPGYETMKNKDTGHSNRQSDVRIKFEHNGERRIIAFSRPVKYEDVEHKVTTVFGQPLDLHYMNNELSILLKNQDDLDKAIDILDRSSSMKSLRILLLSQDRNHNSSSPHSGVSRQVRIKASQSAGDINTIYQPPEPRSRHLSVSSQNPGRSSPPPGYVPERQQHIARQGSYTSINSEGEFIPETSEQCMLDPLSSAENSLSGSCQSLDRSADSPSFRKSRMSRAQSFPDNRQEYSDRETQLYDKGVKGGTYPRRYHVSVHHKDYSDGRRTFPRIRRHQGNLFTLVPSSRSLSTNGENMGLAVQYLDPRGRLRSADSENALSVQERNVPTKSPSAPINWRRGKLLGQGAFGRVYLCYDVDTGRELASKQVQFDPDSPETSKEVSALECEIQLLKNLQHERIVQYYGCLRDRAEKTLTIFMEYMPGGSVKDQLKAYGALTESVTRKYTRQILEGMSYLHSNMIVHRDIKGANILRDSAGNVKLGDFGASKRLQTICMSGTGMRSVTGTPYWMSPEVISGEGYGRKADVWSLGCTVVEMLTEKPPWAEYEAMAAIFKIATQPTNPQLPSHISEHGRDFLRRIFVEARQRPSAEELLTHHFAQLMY

[2] = target: T2, Tyrosine-protein kinase receptor TYRO3 (Homo sapiens) (UniProt Q06418); test: Inhibition of TYRO3 at 1 uM
T2 sequence (whole entry): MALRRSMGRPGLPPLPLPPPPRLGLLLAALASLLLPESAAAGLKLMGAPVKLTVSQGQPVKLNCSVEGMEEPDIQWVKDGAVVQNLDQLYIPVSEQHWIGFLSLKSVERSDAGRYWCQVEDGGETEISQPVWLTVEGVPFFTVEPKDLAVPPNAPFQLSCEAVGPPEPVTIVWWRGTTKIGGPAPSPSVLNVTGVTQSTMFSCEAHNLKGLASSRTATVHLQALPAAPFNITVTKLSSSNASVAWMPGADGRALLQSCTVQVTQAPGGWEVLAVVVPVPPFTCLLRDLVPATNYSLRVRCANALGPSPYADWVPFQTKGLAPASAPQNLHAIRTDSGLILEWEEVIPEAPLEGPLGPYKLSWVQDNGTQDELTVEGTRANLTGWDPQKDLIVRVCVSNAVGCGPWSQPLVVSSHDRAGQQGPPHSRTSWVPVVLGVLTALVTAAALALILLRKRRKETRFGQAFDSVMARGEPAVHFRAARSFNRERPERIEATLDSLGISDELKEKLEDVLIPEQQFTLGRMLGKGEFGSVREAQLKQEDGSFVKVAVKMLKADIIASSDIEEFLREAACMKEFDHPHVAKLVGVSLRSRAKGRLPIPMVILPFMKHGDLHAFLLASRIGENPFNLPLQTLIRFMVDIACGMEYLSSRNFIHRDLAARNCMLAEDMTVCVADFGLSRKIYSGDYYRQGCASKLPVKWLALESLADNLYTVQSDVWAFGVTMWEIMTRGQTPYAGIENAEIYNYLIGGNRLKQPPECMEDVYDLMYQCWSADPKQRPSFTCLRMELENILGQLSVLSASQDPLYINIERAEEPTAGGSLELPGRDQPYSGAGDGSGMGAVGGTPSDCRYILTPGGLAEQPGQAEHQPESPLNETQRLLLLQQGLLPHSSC

[3] = target: T3, Mitogen-activated protein kinase kinase kinase 5 (Homo sapiens) (UniProt Q99683); test: Inhibition of ASK1 at 1 uM
T3 sequence (whole entry): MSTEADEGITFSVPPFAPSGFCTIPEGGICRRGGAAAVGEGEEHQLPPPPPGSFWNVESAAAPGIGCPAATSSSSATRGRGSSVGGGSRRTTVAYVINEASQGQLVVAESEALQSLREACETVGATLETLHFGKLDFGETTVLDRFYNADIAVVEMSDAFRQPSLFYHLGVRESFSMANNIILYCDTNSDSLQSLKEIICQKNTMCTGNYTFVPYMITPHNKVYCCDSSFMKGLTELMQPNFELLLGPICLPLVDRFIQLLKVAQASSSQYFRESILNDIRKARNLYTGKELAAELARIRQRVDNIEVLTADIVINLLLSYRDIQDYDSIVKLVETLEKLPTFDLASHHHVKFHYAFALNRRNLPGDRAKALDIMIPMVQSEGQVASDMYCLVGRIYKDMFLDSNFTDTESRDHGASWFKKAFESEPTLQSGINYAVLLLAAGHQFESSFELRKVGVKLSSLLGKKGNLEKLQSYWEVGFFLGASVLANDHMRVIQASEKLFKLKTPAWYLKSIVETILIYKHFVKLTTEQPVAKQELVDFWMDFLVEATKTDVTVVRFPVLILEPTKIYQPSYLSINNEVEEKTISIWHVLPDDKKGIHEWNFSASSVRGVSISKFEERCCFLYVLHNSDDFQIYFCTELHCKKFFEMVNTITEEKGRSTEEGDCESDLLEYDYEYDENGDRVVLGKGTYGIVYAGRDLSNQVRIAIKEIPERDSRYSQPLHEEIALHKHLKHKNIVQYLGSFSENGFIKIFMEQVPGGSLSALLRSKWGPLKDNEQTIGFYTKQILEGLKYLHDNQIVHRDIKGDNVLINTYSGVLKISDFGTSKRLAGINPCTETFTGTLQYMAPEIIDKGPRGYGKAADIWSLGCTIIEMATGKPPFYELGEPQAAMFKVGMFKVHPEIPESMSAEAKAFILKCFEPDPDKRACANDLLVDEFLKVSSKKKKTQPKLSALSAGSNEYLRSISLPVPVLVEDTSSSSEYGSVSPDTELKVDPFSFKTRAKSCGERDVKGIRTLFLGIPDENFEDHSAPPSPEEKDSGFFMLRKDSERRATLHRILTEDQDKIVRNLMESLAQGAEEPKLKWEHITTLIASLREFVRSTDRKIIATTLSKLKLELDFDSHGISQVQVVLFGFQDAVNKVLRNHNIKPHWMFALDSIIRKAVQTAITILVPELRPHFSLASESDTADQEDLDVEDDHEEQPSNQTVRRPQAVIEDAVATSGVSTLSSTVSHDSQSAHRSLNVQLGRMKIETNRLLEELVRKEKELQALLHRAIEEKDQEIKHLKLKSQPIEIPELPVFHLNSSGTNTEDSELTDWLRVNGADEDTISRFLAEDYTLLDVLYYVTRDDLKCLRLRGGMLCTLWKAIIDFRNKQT
Method in brief: (§1)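 Ambit KINOMEscan screen at a single concentration across a 250–400 kinase panel, recorded as percent inhibition. Selectivity was expressed as S(90), the fraction of kinases inhibited >90%.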

[4] = target: Calcium/calmodulin-dependent protein kinase kinase 2 (Homo sapiens) (UniProt Q96RR4); test: Inhibition of CAMKK2 at 1 uM; method in brief: as §1
Sequence of Calcium/calmodulin-dependent protein kinase kinase 2 (Homo sapiens) (Q96RR4 2-588 limits assumed): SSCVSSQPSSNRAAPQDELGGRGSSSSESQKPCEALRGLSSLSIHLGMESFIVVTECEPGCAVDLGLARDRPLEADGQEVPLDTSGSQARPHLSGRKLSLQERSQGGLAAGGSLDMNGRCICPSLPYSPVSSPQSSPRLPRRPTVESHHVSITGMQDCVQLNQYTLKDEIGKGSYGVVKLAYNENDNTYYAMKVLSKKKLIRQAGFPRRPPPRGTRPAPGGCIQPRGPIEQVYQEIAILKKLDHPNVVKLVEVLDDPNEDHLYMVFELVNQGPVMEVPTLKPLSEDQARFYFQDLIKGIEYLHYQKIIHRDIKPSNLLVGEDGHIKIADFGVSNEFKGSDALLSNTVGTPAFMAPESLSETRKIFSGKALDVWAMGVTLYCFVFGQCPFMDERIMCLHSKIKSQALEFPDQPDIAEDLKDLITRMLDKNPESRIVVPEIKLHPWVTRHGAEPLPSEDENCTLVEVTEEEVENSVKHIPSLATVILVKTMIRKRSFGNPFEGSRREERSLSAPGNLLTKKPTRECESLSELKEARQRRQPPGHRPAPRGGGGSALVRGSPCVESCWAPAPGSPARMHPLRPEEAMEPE

[5] = target: Cyclin-dependent kinase 3 (Homo sapiens) (UniProt Q00526); test: Inhibition of CDK3 at 1 uM
Sequence of Cyclin-dependent kinase 3 (Homo sapiens) (Q00526 whole entry, looked up): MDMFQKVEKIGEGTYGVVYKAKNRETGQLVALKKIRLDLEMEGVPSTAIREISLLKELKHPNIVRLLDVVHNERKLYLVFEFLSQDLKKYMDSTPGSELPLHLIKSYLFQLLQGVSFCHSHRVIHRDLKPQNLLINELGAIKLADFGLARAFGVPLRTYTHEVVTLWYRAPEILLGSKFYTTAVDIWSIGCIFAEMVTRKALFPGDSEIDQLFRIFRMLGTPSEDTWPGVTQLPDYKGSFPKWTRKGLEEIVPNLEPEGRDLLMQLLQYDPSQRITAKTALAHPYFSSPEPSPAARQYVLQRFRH

For `CN1CCN(c2ccc(-c3cnc4c(c3)N(Cc3cc(Cl)ccc3Cl)CCN4)cn2)CC1`, the inhibition [1] was < 50%, the inhibition [2] was < 50% and the inhibition [3] was < 50%. For the same compound, the inhibition [4] was < 50% and the inhibition [5] was < 50%.
`CN1CCN(c2ccc(-c3cnc4c(c3)N(Cc3cc(Cl)ccc3C(F)(F)F)CCN4)cn2)CC1` was tested, and the inhibition [1] was < 50%, the inhibition [2] was < 50% and the inhibition [3] was < 50%. For the same compound, the inhibition [4] was < 50% and the inhibition [5] was < 50%.
In the case of `CN1CCN(c2ccc(-c3cnc4c(c3)N(Cc3c(F)ccc(F)c3Cl)CCN4)cn2)CC1`, the inhibition [1] is reported as < 50%, the inhibition [2] is reported as < 50% and the inhibition [3] is reported as < 50%. The inhibition [4] was < 50% and the inhibition [5] was < 50%.
In the case of `O=C(c1ccc(-c2cnc3c(c2)N(Cc2cc(Cl)ccc2C(F)(F)F)CCN3)cc1)N1CCC(N2CCCC2)CC1`, the inhibition [2] is reported as < 50%, the inhibition [3] is reported as < 50% and the inhibition [4] is reported as < 50%.
With `COC1CCN(C(=O)c2ccc(-c3cnc4c(c3)N(Cc3cc(Cl)ccc3C(F)(F)F)CCN4)cc2)CC1` the inhibition [2] was < 50%, the inhibition [3] was < 50% and the inhibition [4] was < 50%.
For `FC(F)(F)c1ccc(Cl)cc1CN1CCNc2ncc(-c3ccnc(N4CCNCC4)c3)cc21`, the inhibition [1] was 88%, the inhibition [2] was < 50% and the inhibition [3] was < 50%. For the same compound, the inhibition [4] was < 50% and the inhibition [5] was < 50%.
In the case of `CN1CCN(c2ccc(-c3cnc4c(c3)N(Cc3cc(F)ccc3F)CCN4)cn2)CC1`, the inhibition [1] is reported as < 50%, the inhibition [2] is reported as < 50% and the inhibition [3] is reported as < 50%. For the same compound, the inhibition [4] was < 50% and the inhibition [5] was < 50%.
In the case of `O=C(c1ccc(-c2cnc3c(c2)N(Cc2cc(Cl)ccc2C(F)(F)F)CCN3)cc1)N1CCCCC1`, the inhibition [2] is reported as < 50%, the inhibition [3] is reported as < 50% and the inhibition [4] is reported as < 50%.
In the case of `CC(=O)N1CCN(c2cc(-c3cnc4c(c3)N(Cc3cc(Cl)ccc3C(F)(F)F)CCN4)ccn2)CC1`, the inhibition [1] is reported as < 50%, the inhibition [2] is reported as < 50% and the inhibition [3] is reported as < 50%. For the same compound, the inhibition [4] was < 50% and the inhibition [5] was < 50%.
`O=C(O)c1ccc(-c2cnc3c(c2)N(Cc2cc(Cl)ccc2C(F)(F)F)CCN3)cc1` was tested, and the inhibition [2] was < 50%, the inhibition [3] was < 50% and the inhibition [4] was < 50%.
